The target of data set [1] is T1, CYP1A1 (Homo sapiens, UniProt P04798).
T1 sequence (P04798 whole entry): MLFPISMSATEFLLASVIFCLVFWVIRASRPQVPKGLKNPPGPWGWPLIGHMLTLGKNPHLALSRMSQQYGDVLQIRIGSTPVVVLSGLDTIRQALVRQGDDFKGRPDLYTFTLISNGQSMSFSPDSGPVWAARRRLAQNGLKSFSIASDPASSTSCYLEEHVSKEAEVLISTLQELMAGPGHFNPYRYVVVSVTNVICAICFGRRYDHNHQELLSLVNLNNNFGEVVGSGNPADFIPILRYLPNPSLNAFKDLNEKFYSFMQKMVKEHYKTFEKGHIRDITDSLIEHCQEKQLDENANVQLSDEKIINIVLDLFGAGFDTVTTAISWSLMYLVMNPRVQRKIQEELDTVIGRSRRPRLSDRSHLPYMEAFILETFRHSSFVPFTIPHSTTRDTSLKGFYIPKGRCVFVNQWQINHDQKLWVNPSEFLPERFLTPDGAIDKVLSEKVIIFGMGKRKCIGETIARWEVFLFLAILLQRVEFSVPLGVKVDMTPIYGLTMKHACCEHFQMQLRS
Nature of the data set: Substrate activity at recombinant human CYP1A1 expressed in baculovirus infected insect cells assessed as parent compound remaining at 1 uM incubated for 60 mins in absence of NADP+-regenerating system by LC-MS analysis. Particulars: read-out: Stability. The class given is ADME. The gist of the method:
(§1)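 Baculovirus/insect-cell Supersomes, each expressing a single human CYP, at 25 pmol/mL. Compound at 1 μM (0.25% DMSO), 37 °C, 60 min. Reactions run with a NADP+-regenerating cofactor mix or, as negative control, without cofactors and glucose-6-phosphate dehydrogenase. Stopped with ACN containing internal standard. Duplicates; % remaining from absolute amounts.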

Data set [2] concerns the target Phosphatidylinositol 4,5-bisphosphate 3-kinase catalytic subunit gamma isoform (Homo sapiens, UniProt P48736). Nature of the data set: Binding affinity to human wild-type partial length PI3Kgamma (S144 to A1102 residues) expressed in mammalian expression system by kinome scan assay. In outline:
(§2)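 DNA-tagged kinases competed against immobilized ligand with an 11-point 3-fold serial dilution starting from 30 μM. Kinase bound measured by qPCR of the DNA tags. Kd from standard dose–response curves with the Hill equation (Hill slope −1); mean of duplicate experiments.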

For data set [3], the target named is Serine/threonine-protein kinase mTOR (Homo sapiens, UniProt P42345). Kind of data set: Binding affinity to wild-type human partial length mTOR (L1382 to W2549 residues) expressed in mammalian expression system by kinome scan assay. In outline: as §2
For data set [4], the species on record is Homo sapiens. Nature of the data set: Selectivity ratio of Kd for binding affinity to human wild-type partial length PI3Kalpha (R108 to N1068 residues) expressed in mammalian expression system to Kd for binding affinity to wild-type human partial length mTOR (L1382 to W2549 residues) expressed in mammalian expression system. In outline:
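Ratio of Kd values from the DNA-tagged kinase competition binding assay (qPCR read-out, 11-point 3-fold dilution from 30 μM, Hill fit with slope −1, duplicates): PI3Kα Kd divided by mTOR Kd.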

The target of data set [5] is PI3-kinase p110-alpha/p85-alpha (Homo sapiens, UniProt P42336). Nature of the data set: Inhibition of alexa fluor 647-labeled kinase tracer 314 binding to recombinant human full-length N-terminal His6-tagged p110alpha/p85alpha expressed in baculovirus expression system by TR-FRET assay. On the technique in general: In TR-FRET formats the signal depends on donor and acceptor labels being close together.
Sequence of PI3-kinase p110-alpha/p85-alpha (P27986 whole entry): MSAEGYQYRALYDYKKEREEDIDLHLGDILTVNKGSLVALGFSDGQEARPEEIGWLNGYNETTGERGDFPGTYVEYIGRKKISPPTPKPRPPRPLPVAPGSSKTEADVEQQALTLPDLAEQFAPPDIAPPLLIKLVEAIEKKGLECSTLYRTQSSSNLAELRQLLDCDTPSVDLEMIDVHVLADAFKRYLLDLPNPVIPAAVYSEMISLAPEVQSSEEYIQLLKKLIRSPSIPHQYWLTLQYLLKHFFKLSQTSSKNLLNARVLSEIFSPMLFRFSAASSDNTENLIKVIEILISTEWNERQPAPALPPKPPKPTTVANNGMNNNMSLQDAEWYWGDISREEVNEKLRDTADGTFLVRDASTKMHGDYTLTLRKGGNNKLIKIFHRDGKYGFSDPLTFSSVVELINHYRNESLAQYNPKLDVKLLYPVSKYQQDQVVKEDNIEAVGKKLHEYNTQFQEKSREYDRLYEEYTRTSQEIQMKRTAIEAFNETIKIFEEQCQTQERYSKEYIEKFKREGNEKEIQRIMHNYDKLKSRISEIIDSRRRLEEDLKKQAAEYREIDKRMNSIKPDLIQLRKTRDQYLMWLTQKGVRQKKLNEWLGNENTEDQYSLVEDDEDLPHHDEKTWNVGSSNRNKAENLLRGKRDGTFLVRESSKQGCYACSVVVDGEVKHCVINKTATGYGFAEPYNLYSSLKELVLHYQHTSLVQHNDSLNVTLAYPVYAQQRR
Sequence of PI3-kinase p110-alpha/p85-alpha (P42336 whole entry): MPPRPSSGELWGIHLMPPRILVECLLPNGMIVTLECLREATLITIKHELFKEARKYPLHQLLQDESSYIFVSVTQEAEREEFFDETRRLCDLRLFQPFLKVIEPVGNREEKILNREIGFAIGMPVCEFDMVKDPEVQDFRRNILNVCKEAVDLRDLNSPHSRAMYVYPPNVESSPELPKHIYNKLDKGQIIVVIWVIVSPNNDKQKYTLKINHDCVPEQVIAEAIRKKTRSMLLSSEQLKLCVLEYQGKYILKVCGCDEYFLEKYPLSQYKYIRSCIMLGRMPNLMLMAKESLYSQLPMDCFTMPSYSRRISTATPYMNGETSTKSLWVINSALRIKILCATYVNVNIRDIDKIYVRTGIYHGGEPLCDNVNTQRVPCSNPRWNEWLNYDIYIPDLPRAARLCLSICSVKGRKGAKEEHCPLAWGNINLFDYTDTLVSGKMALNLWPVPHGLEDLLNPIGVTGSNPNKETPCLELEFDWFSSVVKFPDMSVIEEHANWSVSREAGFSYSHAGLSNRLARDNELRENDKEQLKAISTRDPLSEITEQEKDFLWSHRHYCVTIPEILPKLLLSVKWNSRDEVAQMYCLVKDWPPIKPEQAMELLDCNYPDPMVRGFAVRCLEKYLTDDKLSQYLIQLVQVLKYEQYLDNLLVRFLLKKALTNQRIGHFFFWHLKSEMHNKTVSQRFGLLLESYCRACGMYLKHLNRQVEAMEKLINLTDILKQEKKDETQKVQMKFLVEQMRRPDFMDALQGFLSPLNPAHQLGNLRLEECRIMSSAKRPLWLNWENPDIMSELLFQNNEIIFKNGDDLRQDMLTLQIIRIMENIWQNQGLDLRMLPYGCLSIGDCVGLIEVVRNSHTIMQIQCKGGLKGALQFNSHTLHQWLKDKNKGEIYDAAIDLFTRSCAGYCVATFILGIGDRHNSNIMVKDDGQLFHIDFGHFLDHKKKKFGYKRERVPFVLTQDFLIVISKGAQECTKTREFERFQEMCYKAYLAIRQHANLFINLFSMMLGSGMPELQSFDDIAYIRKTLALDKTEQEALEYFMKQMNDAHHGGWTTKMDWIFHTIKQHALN

Data set [6] has as its target Phosphatidylinositol 4,5-bisphosphate 3-kinase catalytic subunit beta isoform (Homo sapiens, UniProt P42338). Kind of data set: Binding affinity to human wild-type partial length PI3Kbeta (P118 to S1070 residues) expressed in mammalian expression system by kinome scan assay. The gist of the method: as §2
For data set [7], the target named is mTORC1 (Homo sapiens, UniProt P42345). Nature of the data set: Inhibition of mTORC1 in human A2058 cells assessed as reduction in ribosomal protein S6 phosphorylation at Ser235/236 residues incubated for 1 hr by Western blot analysis. The class given is cell-based. The gist of the method:
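In-cell Western assay. A2058 cells (2 × 10^4/well) grown 24 h at 37 °C, 5% CO2, then exposed 1 h to inhibitor or DMSO. Cells fixed in 4% PFA, blocked, and stained for the phospho-protein with α-tubulin as internal standard; infrared fluorescence read-out. Signals normalized to tubulin and to DMSO controls to derive IC50.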
(In western blotting, separated proteins are transferred to a membrane and probed.)

The target of data set [8] is Phosphatidylinositol 3-kinase catalytic subunit type 3 (Homo sapiens, UniProt Q8NEB9). Nature of the data set: Binding affinity to human wild-type partial length VPS34 (S282 to H879 residues) expressed in mammalian expression system by kinome scan assay. The gist of the method: as §2
Sequence of Phosphatidylinositol 3-kinase catalytic subunit type 3 (Q8NEB9 whole entry, the tested form may be a part, canonical isoform): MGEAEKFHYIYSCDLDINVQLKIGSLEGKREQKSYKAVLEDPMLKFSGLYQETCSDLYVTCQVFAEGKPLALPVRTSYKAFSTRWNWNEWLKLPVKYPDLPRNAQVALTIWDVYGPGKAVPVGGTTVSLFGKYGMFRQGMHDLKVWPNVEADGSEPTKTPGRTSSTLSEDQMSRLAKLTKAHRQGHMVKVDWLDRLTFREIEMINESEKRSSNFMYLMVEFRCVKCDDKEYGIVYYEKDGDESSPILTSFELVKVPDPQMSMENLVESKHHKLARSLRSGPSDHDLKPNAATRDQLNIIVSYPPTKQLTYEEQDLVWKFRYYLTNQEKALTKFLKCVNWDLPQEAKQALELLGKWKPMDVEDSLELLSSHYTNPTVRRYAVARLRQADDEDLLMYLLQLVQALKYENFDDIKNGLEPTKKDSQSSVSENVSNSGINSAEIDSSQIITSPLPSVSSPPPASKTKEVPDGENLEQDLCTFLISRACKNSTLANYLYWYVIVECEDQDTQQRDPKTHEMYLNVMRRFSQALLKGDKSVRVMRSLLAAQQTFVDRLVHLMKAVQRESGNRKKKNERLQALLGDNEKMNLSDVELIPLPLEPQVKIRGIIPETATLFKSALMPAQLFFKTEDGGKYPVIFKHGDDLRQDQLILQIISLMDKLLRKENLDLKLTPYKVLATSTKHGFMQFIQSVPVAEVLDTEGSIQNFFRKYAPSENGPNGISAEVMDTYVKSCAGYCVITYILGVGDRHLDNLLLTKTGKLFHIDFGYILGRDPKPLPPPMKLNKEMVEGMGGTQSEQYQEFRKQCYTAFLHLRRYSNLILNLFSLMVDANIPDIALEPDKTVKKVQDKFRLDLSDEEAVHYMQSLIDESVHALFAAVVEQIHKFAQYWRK
In data set [9] the target is Phosphatidylinositol 4,5-bisphosphate 3-kinase catalytic subunit alpha isoform (Homo sapiens, UniProt P42336). Nature of the data set: Binding affinity to human wild-type partial length PI3Kalpha (R108 to N1068 residues) expressed in mammalian expression system by kinome scan assay. The gist of the method: as §2
Sequence of Phosphatidylinositol 4,5-bisphosphate 3-kinase catalytic subunit alpha isoform (P42336 whole entry, the tested form may be a part, canonical isoform): as the sequence (P42336 whole entry) above
In data set [10] the target is T2, CYP1A2 (Homo sapiens, UniProt P05177).
T2 sequence (P05177 whole entry): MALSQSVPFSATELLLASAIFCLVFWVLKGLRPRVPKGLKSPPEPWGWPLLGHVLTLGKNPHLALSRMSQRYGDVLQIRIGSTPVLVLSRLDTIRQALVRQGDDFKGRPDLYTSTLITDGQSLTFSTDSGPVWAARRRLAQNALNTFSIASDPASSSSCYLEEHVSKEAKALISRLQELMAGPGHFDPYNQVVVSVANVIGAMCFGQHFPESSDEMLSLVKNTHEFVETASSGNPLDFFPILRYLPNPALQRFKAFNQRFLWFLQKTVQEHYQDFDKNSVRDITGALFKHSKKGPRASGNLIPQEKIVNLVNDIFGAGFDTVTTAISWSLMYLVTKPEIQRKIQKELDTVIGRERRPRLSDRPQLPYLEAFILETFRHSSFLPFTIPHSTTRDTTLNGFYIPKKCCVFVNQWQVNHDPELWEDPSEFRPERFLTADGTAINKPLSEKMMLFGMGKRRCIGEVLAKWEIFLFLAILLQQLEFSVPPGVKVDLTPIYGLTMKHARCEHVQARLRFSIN
Kind of data set: Substrate activity at recombinant human CYP1A2 expressed in baculovirus infected insect cells assessed as parent compound remaining at 1 uM incubated for 60 mins in presence of NADP+-regenerating system by LC-MS analysis. The class given is ADME. The conditions noted are these: read-out: Stability. The gist of the method: as §1

In data set [11] the target is T1, CYP1A1. Kind of data set: Substrate activity at recombinant human CYP1A1 expressed in baculovirus infected insect cells assessed as parent compound remaining at 1 uM incubated for 60 mins in presence of NADP+-regenerating system by LC-MS analysis. In kind it is ADME. The conditions noted are these: read-out: Stability. In outline: as §1
Data set [12] is described as follows: AUC (0 to 8 hrs) in Sprague-Dawley rat brain at 5 mg/kg, po by UHPLC-MS analysis. The class given is ADME, organism-based. Set-up: time < 8 hr, dose 5 mg/kg, route oral. Particulars: in vivo. The gist of the method: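 Male Sprague Dawley rats (8 weeks old at delivery), single oral dose of 5 mg/kg, formulation at pH 3. Three rats per time point (30 min, 2, 4, 8 h) under isoflurane; heart-puncture blood into lithium-heparin, then brain collected. Plasma and tissue stored at −80 °C. Samples precipitated with acetonitrile containing diazepam internal standard, then LC–MS.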

The target of data set [13] is T1, CYP1A1. Nature of the data set: Drug metabolism assessed as recombinant human CYP1A1-mediated compound hydrolysis by measuring parent compound remaining incubated for 60 mins by LC-HRMS analysis. The class given is ADME. Particulars: read-out: Stability. The gist of the method:
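Human recombinant CYP1A1 or CYP1A2 Supersomes (25 pmol/mL) incubated with compound at 1 μM (0.25% DMSO) plus NADP+-regenerating cofactors at 37 °C for 60 min. Reaction stopped with ACN containing internal standard. Parent and metabolites expressed as percentage of total peak areas.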

The structures appear in SMILES notation.

Sequence of Phosphatidylinositol 4,5-bisphosphate 3-kinase catalytic subunit beta isoform (P42338 whole entry, the tested form may be a part, canonical isoform): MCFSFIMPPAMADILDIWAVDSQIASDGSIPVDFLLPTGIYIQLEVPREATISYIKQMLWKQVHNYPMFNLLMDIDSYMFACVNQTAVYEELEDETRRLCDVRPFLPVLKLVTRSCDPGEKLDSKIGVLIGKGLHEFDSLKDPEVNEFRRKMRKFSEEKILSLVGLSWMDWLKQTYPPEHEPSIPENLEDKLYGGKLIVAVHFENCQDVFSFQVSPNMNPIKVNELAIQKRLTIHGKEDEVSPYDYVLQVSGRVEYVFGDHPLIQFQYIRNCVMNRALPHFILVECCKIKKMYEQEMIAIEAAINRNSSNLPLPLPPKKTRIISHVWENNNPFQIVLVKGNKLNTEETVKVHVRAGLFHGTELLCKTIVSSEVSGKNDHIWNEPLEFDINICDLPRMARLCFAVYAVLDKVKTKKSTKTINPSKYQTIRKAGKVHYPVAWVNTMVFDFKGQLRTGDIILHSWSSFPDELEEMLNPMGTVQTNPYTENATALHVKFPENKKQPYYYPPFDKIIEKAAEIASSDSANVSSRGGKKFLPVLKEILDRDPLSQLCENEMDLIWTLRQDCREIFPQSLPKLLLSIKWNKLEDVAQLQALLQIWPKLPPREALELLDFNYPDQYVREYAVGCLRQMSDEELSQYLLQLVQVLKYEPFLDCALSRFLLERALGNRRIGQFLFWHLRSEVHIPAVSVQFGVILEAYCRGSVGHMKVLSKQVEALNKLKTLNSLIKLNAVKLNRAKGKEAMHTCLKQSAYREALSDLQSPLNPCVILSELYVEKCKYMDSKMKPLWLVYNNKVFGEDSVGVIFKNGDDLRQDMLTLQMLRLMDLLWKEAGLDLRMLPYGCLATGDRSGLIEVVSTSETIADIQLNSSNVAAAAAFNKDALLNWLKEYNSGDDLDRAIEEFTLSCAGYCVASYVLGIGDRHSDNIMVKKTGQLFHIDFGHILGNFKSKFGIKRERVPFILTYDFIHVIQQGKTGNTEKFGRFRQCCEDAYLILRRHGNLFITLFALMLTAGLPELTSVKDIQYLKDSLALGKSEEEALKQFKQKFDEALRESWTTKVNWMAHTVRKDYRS
Sequence of Phosphatidylinositol 4,5-bisphosphate 3-kinase catalytic subunit gamma isoform (P48736 whole entry, the tested form may be a part, canonical isoform): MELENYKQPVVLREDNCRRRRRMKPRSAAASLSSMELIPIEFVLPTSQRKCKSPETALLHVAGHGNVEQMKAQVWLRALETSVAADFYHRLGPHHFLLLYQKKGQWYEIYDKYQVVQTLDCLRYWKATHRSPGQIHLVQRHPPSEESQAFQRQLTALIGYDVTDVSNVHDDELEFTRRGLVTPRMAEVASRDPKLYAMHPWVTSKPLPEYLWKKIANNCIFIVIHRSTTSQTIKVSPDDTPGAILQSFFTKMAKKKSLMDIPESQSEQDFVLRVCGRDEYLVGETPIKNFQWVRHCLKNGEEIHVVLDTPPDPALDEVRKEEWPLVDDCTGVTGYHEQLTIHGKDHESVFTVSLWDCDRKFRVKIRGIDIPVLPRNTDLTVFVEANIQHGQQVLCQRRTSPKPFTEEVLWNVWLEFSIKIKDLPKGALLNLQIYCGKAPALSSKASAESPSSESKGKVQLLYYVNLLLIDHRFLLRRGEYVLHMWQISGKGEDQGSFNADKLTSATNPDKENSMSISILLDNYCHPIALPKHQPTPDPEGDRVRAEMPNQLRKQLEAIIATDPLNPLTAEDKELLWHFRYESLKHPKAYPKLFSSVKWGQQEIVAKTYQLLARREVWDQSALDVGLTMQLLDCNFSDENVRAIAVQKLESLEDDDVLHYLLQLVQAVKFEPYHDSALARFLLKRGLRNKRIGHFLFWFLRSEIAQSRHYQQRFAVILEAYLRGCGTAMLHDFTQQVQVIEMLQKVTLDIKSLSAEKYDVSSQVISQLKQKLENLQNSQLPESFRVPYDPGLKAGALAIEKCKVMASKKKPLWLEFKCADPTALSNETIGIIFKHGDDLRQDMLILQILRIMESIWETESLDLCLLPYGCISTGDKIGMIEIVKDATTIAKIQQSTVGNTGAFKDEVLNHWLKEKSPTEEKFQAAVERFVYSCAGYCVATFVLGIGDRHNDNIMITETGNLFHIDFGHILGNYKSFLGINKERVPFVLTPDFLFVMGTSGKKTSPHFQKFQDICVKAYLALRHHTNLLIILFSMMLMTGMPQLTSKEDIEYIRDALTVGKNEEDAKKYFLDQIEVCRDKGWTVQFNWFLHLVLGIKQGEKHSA

For orientation: Kd means the constant that tells how readily two partners part at equilibrium. A word on the Ki: it is the dissociation constant of the complex between target and ligand, obtained from inhibition or displacement. Broadly, the IC50 is the concentration at which inhibition is half-maximal. Regarding `C[C@@H]1COCCN1c1nc(-c2ccc(N)nc2)nc2c1C[C@@H]1COCCN21`, in [1], the remaining at 1 h, 1 µM was 109%. Besides, the Kd in data set [2] was determined as 8.7 µM; in [3], 0.034 µM; in data set [6] it was 4.1 µM; in [8], 2.1 µM; in [9] it was 0.61 µM. Also, in [4], the Selectivity ratio was 17.9. The inhibitory constant (Ki) in [5] was 2.15 µM. Further, the IC50 in data set [7] was 0.061 µM.
For `C[C@@H]1COCCN1c1nc(-c2cnc(N)cn2)nc2c1C[C@@H]1COCCN21`, the values for the remaining at 1 h, 1 µM in data set [1], in data set [10] and in data set [11] were 96%, 92% and 77%, respectively. Also, the Kd in [2] is 11 µM; in [3], 0.0035 µM; in [6], 7.5 µM; in data set [8], 3.2 µM; in data set [9], 1.6 µM. The Selectivity ratio in data set [4] amounted to 457. Moreover, the Ki in data set [5] is 1.69 µM. Also, the IC50 in data set [7] amounted to 0.06 µM. The same molecule showed an AUC in data set [12] of 104 ng·h/g.
For `C[C@@H]1COCCN1c1nc(-c2cnc(N)nc2)nc2c1C[C@@H]1COCCN21`, the remaining at 1 h, 1 µM was determined as 93% in [1], 73% in data set [10] and 51% in [11]. Further, the remaining at 1 h in data set [13] is 73.3%. Moreover, the Kd in data set [2] came out at 1.8 µM; in [3], 0.014 µM; in [6], 1.4 µM; in data set [8] it was 0.98 µM; in [9], 0.12 µM. The Selectivity ratio in data set [4] stood at 8.6. The Ki in data set [5] was found to be 0.536 µM. In addition, the 50% inhibitory concentration (IC50) in [7] is 0.055 µM.

The values above are taken from ChEMBL document CHEMBL4321805, “A Conformational Restriction Strategy for the Identification of a Highly Selective Pyrimido-pyrrolo-oxazine mTOR Inhibitor” (J Med Chem, 2019).
